PABP polyA inh: PABP-poly(A) binding inhibition | P11940 | PABP-poly(A) RNA binding, fluorescence polarization | calls only at 35 µM | actives 1% (n = 290,000);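 note: calls also rest on retests at 20 µM and on dose response follow-up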
PABP1 MLLE inh: inhibitors of microRNA-mediated deadenylation, human PABP1 MLLE binding. P11940. GST-MLLE / FITC-PAM2 fluorescence polarization. inhibition, % at 20 µM. actives 0.36% (n = 360,000). AID 588489; in the data active = inhibition above about 35%, passing the limit was not always enough;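 note: plate controls were DMSO wells with GST-MLLE for no effect and wells lacking GST-MLLE protein for full effect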
eIF4E-4G inh: inhibitors of eIF4E and eIF4G interaction in translation initiation; AID 782; TR-FRET eIF4E-eIF4GI(517-606) binding, 2 h; actives 0.37% (n = 220,000); inhibition, % at 21.7 µM;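 active = inhibition above about 30%, limit read from the data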;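 note: 0% = full FRET control wells and 100% = background wells lacking eIF4GI fragment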
HCV core dimer: blocks dimerization of HCV core protein; actives 0.33% (n = 300,000); TR-FRET GST/Flag-core106 dimerization, 1536-well; inhibition, % at 5 µM;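 active = inhibition above the mean of all tested compounds plus 3 SD, set per screening campaign, cut at about 45% in these data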
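Assay system: tagged HCV core106 pair (GST and Flag); medium: KF-containing HEPES buffer, pH 7.45, DTT, CHAPS, BSA; also added: Eu donor and XL665 acceptor anti-tag antibodies; dosing: 5 µM single dose; timing: compound-protein-antibody incubation 4 h at 22.5 °C; signal: TR-FRET 671 and 617 nm emission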
UBC9 SUMO inh: inhibitors of human SUMOylation (UBC9); actives 0.36% (n = 290,000); P63279; inhibition, % at 35 µM; HTRF SUMOylation assay, SAE1/SAE2 + UBC9, in vitro; in the data active = inhibition above about 50%, passing the limit was not always enough; inconclusive = no clear call, values can overlap the other calls
Target sequence (P63279 whole entry, looked up): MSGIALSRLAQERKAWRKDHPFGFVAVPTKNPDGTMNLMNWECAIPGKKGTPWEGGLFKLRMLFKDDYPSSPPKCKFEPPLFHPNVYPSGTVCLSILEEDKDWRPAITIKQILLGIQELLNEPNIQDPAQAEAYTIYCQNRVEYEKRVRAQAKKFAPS
eIF4H FP inh: inhibitors of RNA binding by human eIF4H; Q15056; actives 0.94% (n = 290,000); inhibition, % at 35 µM; eIF4H fluorescence polarization binding assay; AID 2012;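 note: calls also rest on retests at 20 µM and on dose response follow-up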
* marks the source's active call; other numbers are inactive results; [ ] = another dose, or the depositor's remark. This is a sample that favours compounds with a hit; in the whole collection about 1.8% have one here. Unless noted, the rule behind the calls is not given here.

Screening O=C(O)CN1C(=O)/C(=C/C=C/c2ccccc2)SC1=S returned PABP polyA inh inactive, PABP1 MLLE inh 16.9, eIF4E-4G inh -5.4, HCV core dimer 3.4, UBC9 SUMO inh 17.2 and eIF4H FP inh 7.0.
Screening Nc1nc2c(s1)CCc1c-2cnn1-c1ccccc1 returned PABP polyA inh inactive, PABP1 MLLE inh -21.5, eIF4E-4G inh 39.4*, HCV core dimer 2.7, UBC9 SUMO inh 49.3 and eIF4H FP inh -0.2.
For O=C(CN1C(=O)/C(=C\c2ccco2)SC1=S)Nc1ccc(O)cc1C(=O)O the results were PABP polyA inh active, PABP1 MLLE inh -11.9, HCV core dimer -0.1, UBC9 SUMO inh 82.5* and eIF4H FP inh 79.2*.
`CCc1ccccc1NCC(=O)Nc1ccc(Cl)c(C(F)(F)F)c1` gave PABP polyA inh inactive, PABP1 MLLE inh 0.3, eIF4E-4G inh -31.8, HCV core dimer -6.9, UBC9 SUMO inh -14.9 and eIF4H FP inh -6.4.
CC1C/C(=C/c2cccs2)C(=O)/C(=C/c2cccs2)C1 (stereo not drawn) was read as PABP polyA inh inactive, PABP1 MLLE inh -18.8, eIF4E-4G inh -2.1, HCV core dimer 32.6, UBC9 SUMO inh 40.4 and eIF4H FP inh 73.7.
Screening O=c1[nH]c(NCCO)c(N=Cc2ccccc2)c(=O)[nH]1 returned PABP1 MLLE inh 21.7 and HCV core dimer -7.6.
`O=C(NCc1ccco1)c1ccc2sc([C@@H]3O[C@H](CO)[C@@H](O)[C@H]3O)nc2c1` gave PABP1 MLLE inh 2.2.
For CCN1C[C@@H]2[C@@H]3C(=O)N(Cc4ccccc4)C(=O)[C@@H]3[C@](Cc3ccccc3)(C(=O)OC)N2C1=NC the results were PABP1 MLLE inh 5.7.
Screening O=C1CCCC(O)=C1C(C#Cc1ccccc1)C1=C(O)CCCC1=O returned PABP polyA inh inactive, PABP1 MLLE inh 22.8, eIF4E-4G inh 42.2*[fluorescence artefact?], HCV core dimer -3.7, UBC9 SUMO inh 7.9 and eIF4H FP inh -0.1.
Screening Nc1ccccc1C(=O)NN=Cc1cccnc1 returned PABP1 MLLE inh 13.7.
For COc1ccc(S(=O)(=O)N2CCN(C(=O)CNC(=O)c3ccc4c(c3)OCO4)CC2)cc1 the results were PABP1 MLLE inh 5.3 and HCV core dimer -4.6.
For Cc1ccc(C(c2cc(Cl)c3cccnc3c2O)N2CCN(C)CC2)cc1 (stereo not drawn) the results were PABP polyA inh inactive, PABP1 MLLE inh 48.2*, HCV core dimer -5.1, UBC9 SUMO inh -36.8 and eIF4H FP inh 29.5.
`O=C(O)C1OC(Oc2c(-c3ccc(O)c(O)c3)oc3cc(O)cc(O)c3c2=O)C(O)C(O)C1O` (stereo not drawn) gave PABP polyA inh active, eIF4E-4G inh 7.2, HCV core dimer -23.1, UBC9 SUMO inh 17.3 and eIF4H FP inh 76.5*.
Screening Cc1c(NC(=O)Nc2cccc(Cl)c2)c(=O)n(-c2ccccc2)n1C returned PABP polyA inh inactive, PABP1 MLLE inh -7.8, eIF4E-4G inh 4.1, HCV core dimer 0.3, UBC9 SUMO inh 11.5 and eIF4H FP inh -0.3.
`CC(C)c1onc(C(=O)N(C)C2CCCCC2)c1[N+](=O)[O-]` gave PABP polyA inh inactive, PABP1 MLLE inh -0.7, eIF4E-4G inh 0.7, HCV core dimer 0.7, UBC9 SUMO inh 24.2 and eIF4H FP inh -4.6.
For CC(C)c1ccc(NC(=O)Nc2cc3sccc3n2C)cc1 the results were PABP polyA inh inactive, PABP1 MLLE inh -29.8, eIF4E-4G inh 6.0, HCV core dimer 46.7*, UBC9 SUMO inh -4.7 and eIF4H FP inh inconclusive.
`Cc1ccc(C(=O)CSc2nc3ccccc3c(=O)[nH]2)cc1` gave PABP polyA inh inactive, PABP1 MLLE inh 5.0, eIF4E-4G inh -1.7, HCV core dimer 1.5, UBC9 SUMO inh 14.5 and eIF4H FP inh 3.6.
`Cc1ccc2nc(-c3cccc(S(=O)(=O)N(C)C)c3)cn2c1` gave PABP polyA inh inactive, PABP1 MLLE inh -3.0, HCV core dimer -0.2, UBC9 SUMO inh 13.7 and eIF4H FP inh -7.5.
